Data published in the RNAGym collection of RNA variant scans (doi:10.1002/anie.201605470).

B1: Osa-1-4 twister ribozyme (parent)
chain: CCGCCUAACACUGCCAAUGCCGGUCCCAAGCCCGGAUAAAAGUGGAGGGGGCGG

Variants of: B1
Test: self-cleavage, relative activity (ratio to wild type); higher = more cleavage; co-transcriptional
Method in brief: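 The 48 positions downstream of the cleavage site in a 54-nucleotide Oryza sativa twister ribozyme template were synthesised at 97 % wild-type base and 1 % of each other base. The template was transcribed in vitro at 37 °C for 2 h, with self-cleavage allowed during transcription. Reads with or without upstream sequence after deep sequencing marked cleavage status, and relative activity is fraction cleaved normalised to wild type.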

Variant | self-cleavage
CCGCCUAACACUGCCAAUGCCGGGCCCAAGCCCGGAUAAAAGAGGAGGGGGCGG [U24G U43A] | 0.03
CCGCCUAACACUGCCAAUGCCGGGCCCAAGCCCGGAUAAAAGCGGAGGGGGCGG [U24G U43C] | 0.03
CCGCCUAACACUGCCAAUGCCGGGCCCAAGCCCGGAUAAAAGGGGAGGGGGCGG [U24G U43G] | 0.07
CCGCCUAACACUGCCAAUGCCGGUACCAAGCCCGGAUAAAAGUGGAGGGGGCGG [C25A] | 0.2
CCGCCUAAAACUGCCAAUGCCGGUACCAAGCCCGGAUAAAAGUGGAGGGGGCGG [C25A C9A] | 0.05
CCGCCUAAGACUGCCAAUGCCGGUACCAAGCCCGGAUAAAAGUGGAGGGGGCGG [C25A C9G] | 0.08
CCGCCUAAUACUGCCAAUGCCGGUACCAAGCCCGGAUAAAAGUGGAGGGGGCGG [C25A C9U] | 0.06
CCGCCUAACACUGCCAAUGCCGGUAACAAGCCCGGAUAAAAGUGGAGGGGGCGG [C25A C26A] | 0.04
CCGCCUAACACUGCCAAUGCCGGUAGCAAGCCCGGAUAAAAGUGGAGGGGGCGG [C25A C26G] | 0.05
CCGCCUAACACUGCCAAUGCCGGUAUCAAGCCCGGAUAAAAGUGGAGGGGGCGG [C25A C26U] | 0.08
CCGCCUAACACUGCCAAUGCCGGUACAAAGCCCGGAUAAAAGUGGAGGGGGCGG [C25A C27A] | 0.06
CCGCCUAACACUGCCAAUGCCGGUACGAAGCCCGGAUAAAAGUGGAGGGGGCGG [C25A C27G] | 0.03
CCGCCUAACACUGCCAAUGCCGGUACUAAGCCCGGAUAAAAGUGGAGGGGGCGG [C25A C27U] | 0.03
CCGCCUAACACUGCCAAUGCCGGUACCAAGACCGGAUAAAAGUGGAGGGGGCGG [C25A C31A] | 0.04
CCGCCUAACACUGCCAAUGCCGGUACCAAGGCCGGAUAAAAGUGGAGGGGGCGG [C25A C31G] | 0.03
CCGCCUAACACUGCCAAUGCCGGUACCAAGUCCGGAUAAAAGUGGAGGGGGCGG [C25A C31U] | 0.03
CCGCCUAACACUGCCAAUGCCGGUACCAAGCACGGAUAAAAGUGGAGGGGGCGG [C25A C32A] | 0.08
CCGCCUAACACUGCCAAUGCCGGUACCAAGCGCGGAUAAAAGUGGAGGGGGCGG [C25A C32G] | 0.05
CCGCCUAACACUGCCAAUGCCGGUACCAAGCUCGGAUAAAAGUGGAGGGGGCGG [C25A C32U] | 0.04
CCGCCUAACACUGCCAAUGCCGGUACCAAGCCAGGAUAAAAGUGGAGGGGGCGG [C25A C33A] | 0.05
CCGCCUAACACUGCCAAUGCCGGUACCAAGCCGGGAUAAAAGUGGAGGGGGCGG [C25A C33G] | 0.02
CCGCCUAACACUGCCAAUGCCGGUACCAAGCCUGGAUAAAAGUGGAGGGGGCGG [C25A C33U] | 0.07
CCGCCUAACACUGCCAAUGCCGGUACCAAGCCCGGAUAAAAGUGGAGGGGGAGG [C25A C52A] | 0.14
CCGCCUAACACUGCCAAUGCCGGUACCAAGCCCGGAUAAAAGUGGAGGGGGGGG [C25A C52G] | 0.17
CCGCCUAACACUGCCAAUGCCGGUACCAAGCCCGGAUAAAAGUGGAGGGGGUGG [C25A C52U] | 0.17

Variant | self-cleavage
CCGCCUAACACUACCAAUGCCGGUACCAAGCCCGGAUAAAAGUGGAGGGGGCGG [C25A G13A] | 0.03
CCGCCUAACACUCCCAAUGCCGGUACCAAGCCCGGAUAAAAGUGGAGGGGGCGG [C25A G13C] | 0.02
CCGCCUAACACUUCCAAUGCCGGUACCAAGCCCGGAUAAAAGUGGAGGGGGCGG [C25A G13U] | 0.02
CCGCCUAACACUGCCAAUACCGGUACCAAGCCCGGAUAAAAGUGGAGGGGGCGG [C25A G19A] | 0.06
CCGCCUAACACUGCCAAUCCCGGUACCAAGCCCGGAUAAAAGUGGAGGGGGCGG [C25A G19C] | 0.03
CCGCCUAACACUGCCAAUUCCGGUACCAAGCCCGGAUAAAAGUGGAGGGGGCGG [C25A G19U] | 0.04
CCGCCUAACACUGCCAAUGCCAGUACCAAGCCCGGAUAAAAGUGGAGGGGGCGG [C25A G22A] | 0.15
CCGCCUAACACUGCCAAUGCCCGUACCAAGCCCGGAUAAAAGUGGAGGGGGCGG [C25A G22C] | 0.03
CCGCCUAACACUGCCAAUGCCUGUACCAAGCCCGGAUAAAAGUGGAGGGGGCGG [C25A G22U] | 0.07
CCGCCUAACACUGCCAAUGCCGAUACCAAGCCCGGAUAAAAGUGGAGGGGGCGG [C25A G23A] | 0.06
CCGCCUAACACUGCCAAUGCCGCUACCAAGCCCGGAUAAAAGUGGAGGGGGCGG [C25A G23C] | 0.02
CCGCCUAACACUGCCAAUGCCGUUACCAAGCCCGGAUAAAAGUGGAGGGGGCGG [C25A G23U] | 0.03
CCGCCUAACACUGCCAAUGCCGGUACCAAACCCGGAUAAAAGUGGAGGGGGCGG [C25A G30A] | 0.02
CCGCCUAACACUGCCAAUGCCGGUACCAACCCCGGAUAAAAGUGGAGGGGGCGG [C25A G30C] | 0.02
CCGCCUAACACUGCCAAUGCCGGUACCAAUCCCGGAUAAAAGUGGAGGGGGCGG [C25A G30U] | 0.02
CCGCCUAACACUGCCAAUGCCGGUACCAAGCCCAGAUAAAAGUGGAGGGGGCGG [C25A G34A] | 0.11
CCGCCUAACACUGCCAAUGCCGGUACCAAGCCCCGAUAAAAGUGGAGGGGGCGG [C25A G34C] | 0.06
CCGCCUAACACUGCCAAUGCCGGUACCAAGCCCUGAUAAAAGUGGAGGGGGCGG [C25A G34U] | 0.11
CCGCCUAACACUGCCAAUGCCGGUACCAAGCCCGAAUAAAAGUGGAGGGGGCGG [C25A G35A] | 0.18
CCGCCUAACACUGCCAAUGCCGGUACCAAGCCCGCAUAAAAGUGGAGGGGGCGG [C25A G35C] | 0.05
CCGCCUAACACUGCCAAUGCCGGUACCAAGCCCGUAUAAAAGUGGAGGGGGCGG [C25A G35U] | 0.09
CCGCCUAACACUGCCAAUGCCGGUACCAAGCCCGGAUAAAAAUGGAGGGGGCGG [C25A G42A] | 0.06
CCGCCUAACACUGCCAAUGCCGGUACCAAGCCCGGAUAAAACUGGAGGGGGCGG [C25A G42C] | 0.04
CCGCCUAACACUGCCAAUGCCGGUACCAAGCCCGGAUAAAAUUGGAGGGGGCGG [C25A G42U] | 0.03
